Measured values: ChEMBL document CHEMBL1134439, “Radioiodinated styrylbenzenes and thioflavins as probes for amyloid aggregates” (J Med Chem, 2001)
Blank lines part the entries; values can stand above or below the compound they belong to.

Legend:
Mus musculus [1] = assay: Biodistribution was measured in mice heart 6 hours after intravenous injection of [125I]-labeled styrylbenzene.; assay type: ADME, organism-based; details: in vivo
How it was run: (§1)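 ICR mice (2-3 months old, 20-30 g) under ether anesthesia received 5-10 µCi ¹²⁵I tracer in 0.15 mL saline by tail-vein injection. Animals were killed by cardiac excision at set times post-injection. Organs were removed, weighed and γ-counted. Values are % dose per organ against diluted injectate aliquots, taking blood and muscle as 7% and 40% of body weight. Mean of 3-4 mice ± SD.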

Mus musculus [2] = assay: Biodistribution was measured in mice heart 60 minutes after intravenous injection of [125I]-labeled styrylbenzene.; assay type: ADME, organism-based; details: in vivo, 1 h; how it was run: as §1
Mus musculus [3] = assay: Biodistribution was measured in mice kidney 2 minutes after intravenous injection of [125I]-labeled styrylbenzene.; assay type: ADME, organism-based; details: in vivo; how it was run: as §1
Mus musculus [4] = assay: Biodistribution was measured in mice kidney 24 hours after intravenous injection of [125I]-labeled styrylbenzene.; assay type: ADME, organism-based; details: in vivo; how it was run: as §1
Mus musculus [5] = assay: Biodistribution was measured in mice kidney 30 minutes after intravenous injection of [125I]-labeled styrylbenzene.; assay type: ADME, organism-based; details: in vivo, 0.5 h; how it was run: as §1
Mus musculus [6] = assay: Biodistribution was measured in mice kidney 6 hours after intravenous injection of [125I]-labeled styrylbenzene.; assay type: ADME, organism-based; details: in vivo; how it was run: as §1
Mus musculus [7] = assay: Biodistribution was measured in mice kidney 60 minutes after intravenous injection of [125I]-labeled styrylbenzene.; assay type: ADME, organism-based; details: in vivo, 1 h; how it was run: as §1
Mus musculus [8] = assay: Biodistribution was measured in mice liver 2 minutes after intravenous injection of [125I]-labeled styrylbenzene.; assay type: ADME, organism-based; details: in vivo; how it was run: as §1
Mus musculus [9] = assay: Biodistribution was measured in mice liver 24 hours after intravenous injection of [125I]-labeled styrylbenzene.; assay type: ADME, organism-based; details: in vivo; how it was run: as §1
Mus musculus [10] = assay: Biodistribution was measured in mice liver 30 minutes after intravenous injection of [125I]-labeled styrylbenzene.; assay type: ADME, organism-based; details: in vivo, 0.5 h; how it was run: as §1
Mus musculus [11] = assay: Biodistribution was measured in mice liver 60 minutes after intravenous injection of [125I]-labeled styrylbenzene.; assay type: ADME, organism-based; details: in vivo, 1 h; how it was run: as §1
Mus musculus [12] = assay: Biodistribution was measured in mice muscle 30 minutes after intravenous injection of [125I]-labeled styrylbenzene.; assay type: ADME, organism-based, Muscle tissue; details: in vivo, 0.5 h; how it was run: as §1
Mus musculus [13] = assay: Biodistribution was measured in mice muscle 6 hours after intravenous injection of [125I]-labeled styrylbenzene.; assay type: ADME, organism-based, Muscle tissue; details: in vivo; how it was run: as §1
Mus musculus [14] = assay: Biodistribution was measured in mice muscle 60 minutes after intravenous injection of [125I]-labeled styrylbenzene.; assay type: ADME, organism-based, Muscle tissue; details: in vivo, 1 h; how it was run: as §1
Mus musculus [15] = assay: Biodistribution was measured in mice skin 2 minutes after intravenous injection of [125I]-labeled styrylbenzene.; assay type: ADME, organism-based, Zone of skin; details: in vivo; how it was run: as §1
Mus musculus [16] = assay: Biodistribution was measured in mice skin 24 hours after intravenous injection of [125I]-labeled styrylbenzene.; assay type: ADME, organism-based, Zone of skin; details: in vivo; how it was run: as §1
Mus musculus [17] = assay: Biodistribution was measured in mice skin 30 minutes after intravenous injection of [125I]-labeled styrylbenzene.; assay type: ADME, organism-based, Zone of skin; details: in vivo, 0.5 h; how it was run: as §1
Mus musculus [18] = assay: Biodistribution was measured in mice skin 6 hours after intravenous injection of [125I]-labeled styrylbenzene.; assay type: ADME, organism-based, Zone of skin; details: in vivo; how it was run: as §1
Mus musculus [19] = assay: Biodistribution was measured in mice skin 60 minutes after intravenous injection of [125I]-labeled styrylbenzene.; assay type: ADME, organism-based, Zone of skin; details: in vivo, 1 h; how it was run: as §1
Mus musculus [20] = assay: Biodistribution was measured in mice spleen 2 minutes after intravenous injection of [125I]-labeled styrylbenzene.; assay type: ADME, organism-based; details: in vivo; how it was run: as §1
Mus musculus [21] = assay: Biodistribution was measured in mice spleen 24 hours after intravenous injection of [125I]-labeled styrylbenzene.; assay type: ADME, organism-based; details: in vivo
Mus musculus [22] = assay: Biodistribution was measured in mice spleen 30 minutes after intravenous injection of [125I]-labeled styrylbenzene.; assay type: ADME, organism-based; details: in vivo, 0.5 h
How it was run: (§2)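 ICR mice (2-3 months old, 20-30 g) under ether anesthesia; 0.15 mL saline containing 5-10 µCi ¹²⁵I tracer injected into tail vein. Sacrifice by cardiac excision at set times; organs removed, weighed, γ-counted. Expressed as % dose per organ versus diluted aliquots of injectate. Mean of three or four mice ± SD.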

Mus musculus [23] = assay: Biodistribution was measured in mice spleen 60 minutes after intravenous injection of [125I]-labeled styrylbenzene.; assay type: ADME, organism-based; details: in vivo, 1 h; how it was run: as §2
Mus musculus [24] = assay: Biodistribution was measured in mice blood 2 minutes after intravenous injection of [125I]-labeled styrylbenzene.; assay type: ADME, organism-based; details: in vivo; how it was run: as §1
Mus musculus [25] = assay: Biodistribution was measured in mice blood 24 hours after intravenous injection of [125I]-labeled styrylbenzene.; assay type: ADME, organism-based; details: in vivo; how it was run: as §1
Mus musculus [26] = assay: Biodistribution was measured in mice blood 30 minutes after intravenous injection of [125I]-labeled styrylbenzene.; assay type: ADME, organism-based; details: in vivo, 0.5 h; how it was run: as §1
Mus musculus [27] = assay: Biodistribution was measured in mice lung 2 minutes after intravenous injection of [125I]-labeled styrylbenzene.; assay type: ADME, organism-based; details: in vivo; how it was run: as §1
Mus musculus [28] = assay: Biodistribution was measured in mice lung 24 hours after intravenous injection of [125I]-labeled styrylbenzene.; assay type: ADME, organism-based; details: in vivo, in the assay text read “thioflavin” for “styrylbenzene”; how it was run: as §1
Mus musculus [29] = assay: Biodistribution was measured in mice lung 30 minutes after intravenous injection of [125I]-labeled styrylbenzene.; assay type: ADME, organism-based; details: in vivo, 0.5 h; how it was run: as §1
Mus musculus [30] = assay: Biodistribution was measured in mice lung 6 hours after intravenous injection of [125I]-labeled styrylbenzene.; assay type: ADME, organism-based; details: in vivo, in the assay text read “thioflavin” for “styrylbenzene”; how it was run: as §1
Mus musculus [31] = assay: Biodistribution was measured in mice lung 60 minutes after intravenous injection of [125I]-labeled styrylbenzene.; assay type: ADME, organism-based; details: in vivo, 1 h; how it was run: as §1
Mus musculus [32] = assay: Biodistribution was measured in mice muscle 2 minutes after intravenous injection of [125I]-labeled styrylbenzene.; assay type: ADME, organism-based, Muscle tissue; details: in vivo, in the assay text read “thioflavin” for “styrylbenzene”; how it was run: as §1
Mus musculus [33] = assay: Biodistribution was measured in mice muscle 24 hours after intravenous injection of [125I]-labeled styrylbenzene.; assay type: ADME, organism-based, Muscle tissue; details: in vivo; how it was run: as §1
Mus musculus [34] = assay: Biodistribution was measured in mice brain 6 hours after intravenous injection of [125I]-labeled styrylbenzene; assay type: ADME, organism-based; details: in vivo; how it was run: as §1
Mus musculus [35] = assay: Biodistribution was measured in mice brain 60 minutes after intravenous injection of [125I]-labeled styrylbenzene; assay type: ADME, organism-based; details: in vivo, 1 h; how it was run: as §1
Mus musculus [36] = assay: Biodistribution was measured in mice heart 2 minutes after intravenous injection of [125I]-labeled styrylbenzene.; assay type: ADME, organism-based; details: in vivo; how it was run: as §1
Mus musculus [37] = assay: Biodistribution was measured in mice heart 24 hours after intravenous injection of [125I]-labeled styrylbenzene.; assay type: ADME, organism-based; details: in vivo; how it was run: as §1
Mus musculus [38] = assay: Biodistribution was measured in mice heart 30 minutes after intravenous injection of [125I]-labeled styrylbenzene.; assay type: ADME, organism-based; details: in vivo, 0.5 h; how it was run: as §1
Mus musculus [39] = assay: Biodistribution was measured in mice blood 6 hours after intravenous injection of [125I]-labeled styrylbenzene.; assay type: ADME, organism-based; details: in vivo; how it was run: as §1
Mus musculus [40] = assay: Biodistribution was measured in mice blood 60 minutes after intravenous injection of [125I]-labeled styrylbenzene.; assay type: ADME, organism-based; details: in vivo, 1 h; how it was run: as §1
Mus musculus [41] = assay: Biodistribution was measured in mice brain 2 minutes after intravenous injection of [125I]-labeled styrylbenzene; assay type: ADME, organism-based; details: in vivo, in the assay text read “thioflavin” for “styrylbenzene”; how it was run: as §1
Mus musculus [42] = assay: Biodistribution was measured in mice brain 24 hours after intravenous injection of [125I]-labeled styrylbenzene; assay type: ADME, organism-based; details: in vivo, in the assay text read “thioflavin” for “styrylbenzene”; how it was run: as §1
Mus musculus [43] = assay: Biodistribution was measured in mice brain 30 minutes after intravenous injection of [125I]-labeled styrylbenzene; assay type: ADME, organism-based; details: in vivo, 0.5 h; how it was run: as §1
[44] = molecular target: T1, Amyloid-beta precursor protein (Homo sapiens, UniProt P05067); assay: Inhibition constant for aggregates of amyloid beta compared to [125I]IMSB
How it was run: (§3)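 Aβ(1-40) or Aβ(1-42) aggregated at 0.5 or 0.25 mg/mL respectively in pH 7.4 buffer (10 mM sodium phosphate, 1 mM EDTA), 37 °C, 36-42 h with shaking. Competition against ¹²⁵I radioligand with fibrils 10-50 nM (final), 10% EtOH, 1 mL. Incubation 3 h room temperature. Bound ligand collected by GF/B filtration, γ-counted. Ki by nonlinear regression. Mean ± SEM, three experiments in duplicate.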

Mus musculus [45] = assay: Biodistribution was measured in mice liver 6 hours after intravenous injection of [125I]-labeled styrylbenzene.; assay type: ADME, organism-based; details: in vivo, in the assay text read “thioflavin” for “styrylbenzene”; how it was run: as §1
Mus musculus [46] = assay: Biodistribution was measured in mice spleen 6 hours after intravenous injection of [125I]-labeled thioflavin.; details: in vivo
[47] = molecular target: T1, Amyloid-beta precursor protein; assay: Inhibition constant of compound on ligand binding to aggregates of Amyloid beta was measured by comparing with [125I]TZDM
How it was run: (§4)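 Aβ(1-40) or Aβ(1-42) peptide pre-aggregated at 0.5 or 0.25 mg/mL respectively in pH 7.4 buffer (10 mM sodium phosphate, 1 mM EDTA), 37 °C for 36-42 h with shaking. Fibrils (10-50 nM final) incubated with ¹²⁵I radioligand in 10% EtOH, 3 h at room temperature. Bound ligand separated by GF/B filtration and γ-counted. Ki from nonlinear regression. Three independent experiments, each in duplicate, mean ± SEM.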

[48] = molecular target: T1, Amyloid-beta precursor protein; assay: Inhibition constant of compound on ligand binding to aggregates of Amyloid beta was measured by comparing with [125I]IMSB; how it was run: as §4
[49] = molecular target: T1, Amyloid-beta precursor protein; assay: Inhibition constant for amyloid beta compared to [125I]TZDM; how it was run: as §3

T1 sequence (P05067 whole entry): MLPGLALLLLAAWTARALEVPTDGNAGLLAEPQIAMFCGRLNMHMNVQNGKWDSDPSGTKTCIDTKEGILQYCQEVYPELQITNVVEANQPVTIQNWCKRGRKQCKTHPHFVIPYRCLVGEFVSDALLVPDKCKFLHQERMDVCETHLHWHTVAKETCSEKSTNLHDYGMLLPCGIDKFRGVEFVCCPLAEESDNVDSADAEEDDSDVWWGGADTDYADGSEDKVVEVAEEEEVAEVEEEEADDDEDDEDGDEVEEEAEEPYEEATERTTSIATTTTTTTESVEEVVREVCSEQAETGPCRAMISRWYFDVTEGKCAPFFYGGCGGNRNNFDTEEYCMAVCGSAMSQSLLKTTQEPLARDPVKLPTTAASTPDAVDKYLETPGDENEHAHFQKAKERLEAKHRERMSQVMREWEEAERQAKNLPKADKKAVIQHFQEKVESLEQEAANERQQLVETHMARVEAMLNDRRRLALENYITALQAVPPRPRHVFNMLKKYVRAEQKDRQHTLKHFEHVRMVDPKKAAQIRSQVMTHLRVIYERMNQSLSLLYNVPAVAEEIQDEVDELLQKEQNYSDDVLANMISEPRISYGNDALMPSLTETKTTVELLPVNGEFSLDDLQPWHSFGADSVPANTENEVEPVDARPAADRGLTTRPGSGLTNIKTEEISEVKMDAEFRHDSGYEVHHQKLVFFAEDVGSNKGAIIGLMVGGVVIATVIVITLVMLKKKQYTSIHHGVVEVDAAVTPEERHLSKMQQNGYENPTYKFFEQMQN

Dose/organ (Mus musculus [1]): 0.22%
Dose/organ (Mus musculus [2]): 0.66%
Dose/organ (Mus musculus [3]): 6.46%
Dose/organ (Mus musculus [4]): 1.15%
Dose/organ (Mus musculus [5]): 8.06%
Dose/organ (Mus musculus [6]): 3.62%
Dose/organ (Mus musculus [7]): 7.99%
Dose/organ (Mus musculus [8]): 28.84%
Dose/organ (Mus musculus [9]): 3.05%
Dose/organ (Mus musculus [10]): 21.22%
Dose/organ (Mus musculus [11]): 17.2%
Dose/organ (Mus musculus [12]): 18.82%
Dose/organ (Mus musculus [13]): 6.65%
Dose/organ (Mus musculus [14]): 19.46%
Dose/organ (Mus musculus [15]): 4.06%
Dose/organ (Mus musculus [16]): 1.64%
Dose/organ (Mus musculus [17]): 6.07%
Dose/organ (Mus musculus [18]): 3.17%
Dose/organ (Mus musculus [19]): 5.63%
Dose/organ (Mus musculus [20]): 0.89%
Dose/organ (Mus musculus [21]): 0.08%
Dose/organ (Mus musculus [22]): 0.87%
Dose/organ (Mus musculus [23]): 0.6%
Dose/organ (Mus musculus [24]): 8.02%
Dose/organ (Mus musculus [25]): 0.41%
Dose/organ (Mus musculus [26]): 5.15%
Dose/organ (Mus musculus [27]): 12.8%
Dose/organ (Mus musculus [28]): 0.44%
Dose/organ (Mus musculus [29]): 4.14%
Dose/organ (Mus musculus [30]): 1.15%
Dose/organ (Mus musculus [31]): 3.38%
Dose/organ (Mus musculus [32]): 13.24%
Dose/organ (Mus musculus [33]): 2.44%
Dose/organ (Mus musculus [34]): 1.08%
Dose/organ (Mus musculus [35]): 1.89%
Dose/organ (Mus musculus [36]): 2.19%
Dose/organ (Mus musculus [37]): 0.08%
Dose/organ (Mus musculus [38]): 0.69%
Dose/organ (Mus musculus [39]): 1.49%
Dose/organ (Mus musculus [40]): 4.16%
Dose/organ (Mus musculus [41]): 1.5%
Dose/organ (Mus musculus [42]): 0.91%
Dose/organ (Mus musculus [43]): 1.59%
Ki [44]: > 2000 nM
Dose/organ (Mus musculus [45]): 5.79%
Dose/organ (Mus musculus [46]): 0.22%
SMILES: CN1CCN(c2ccc(-c3nc4ccc(I)cc4s3)cc2)CC1

Ki [47]: > 2000 nM
Ki [48]: 0.4 nM
Ki [49]: > 1000 nM
Ki [44]: 0.14 nM
SMILES: O=C(O)c1cc(/N=N/c2ccc(-c3ccc(/N=N/c4ccc(O)c(C(=O)O)c4)cc3)cc2)ccc1O [CHRYSAMINE G]
